What all share (assay type): cell-based
For assay [1], the target named is von Hippel-Lindau disease tumor suppressor/Bromodomain-containing protein 9 (Homo sapiens) (UniProt Q9H8M2+P40337). In words: PROTAC activity at VHL/BRD9 in human Ri-1 cells assessed as remaining BRD9 protein level at 1 uM incubated for 2 hrs by Western blot analysis relative to control. An outline of the steps: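 Ri-1 cells exposed to compound for the stated time before harvest; BRD9, BRD7 and β-actin measured by Western blot, band intensities quantified and set against DMSO-treated control.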
(In general: Immunoblotting shows a protein as a band on a membrane.)

Assay [2] deals with T1, von Hippel-Lindau disease tumor suppressor/Bromodomain-containing protein 7 (Homo sapiens) (UniProt Q9NPI1+P40337). Description: PROTAC activity at VHL/BRD7 in human Ri-1 cells assessed as remaining BRD7 protein level at 1 uM incubated for 2 hrs by Western blot analysis relative to control.
Assay [3] concerns the target T1, von Hippel-Lindau disease tumor suppressor/Bromodomain-containing protein 7 (Homo sapiens). In words: PROTAC activity at VHL/BRD7 in human HeLa cells assessed as remaining BRD7 protein level at 1 uM incubated for 4 hrs by Western blot analysis relative to control.

von Hippel-Lindau disease tumor suppressor/Bromodomain-containing protein 9 (Homo sapiens), sequence (P40337 whole entry, looked up): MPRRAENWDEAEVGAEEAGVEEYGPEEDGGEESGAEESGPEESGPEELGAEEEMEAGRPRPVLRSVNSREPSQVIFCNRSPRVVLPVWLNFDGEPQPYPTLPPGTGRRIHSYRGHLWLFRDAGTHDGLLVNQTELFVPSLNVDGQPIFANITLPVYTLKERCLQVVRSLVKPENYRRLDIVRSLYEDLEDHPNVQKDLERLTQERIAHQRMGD
von Hippel-Lindau disease tumor suppressor/Bromodomain-containing protein 9 (Homo sapiens), sequence (Q9H8M2 whole entry, looked up): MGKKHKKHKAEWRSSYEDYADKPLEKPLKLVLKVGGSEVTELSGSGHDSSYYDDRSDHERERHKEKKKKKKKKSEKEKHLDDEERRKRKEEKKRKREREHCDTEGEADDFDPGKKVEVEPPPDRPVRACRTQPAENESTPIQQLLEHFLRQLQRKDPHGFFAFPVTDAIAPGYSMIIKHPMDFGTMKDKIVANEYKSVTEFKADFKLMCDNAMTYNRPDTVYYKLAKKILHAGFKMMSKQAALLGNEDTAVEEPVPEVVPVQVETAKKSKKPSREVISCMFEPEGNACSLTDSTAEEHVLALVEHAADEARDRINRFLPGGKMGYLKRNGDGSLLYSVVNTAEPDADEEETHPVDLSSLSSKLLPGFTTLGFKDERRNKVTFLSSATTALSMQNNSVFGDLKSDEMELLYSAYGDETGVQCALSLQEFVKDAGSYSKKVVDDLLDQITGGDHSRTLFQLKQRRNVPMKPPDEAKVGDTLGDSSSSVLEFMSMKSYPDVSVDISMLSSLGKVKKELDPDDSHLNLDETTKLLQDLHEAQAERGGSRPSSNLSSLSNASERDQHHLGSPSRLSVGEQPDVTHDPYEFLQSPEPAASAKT
T1 sequence (P40337 whole entry, looked up): as the sequence (P40337 whole entry, looked up) above
T1 sequence (Q9NPI1 whole entry, looked up): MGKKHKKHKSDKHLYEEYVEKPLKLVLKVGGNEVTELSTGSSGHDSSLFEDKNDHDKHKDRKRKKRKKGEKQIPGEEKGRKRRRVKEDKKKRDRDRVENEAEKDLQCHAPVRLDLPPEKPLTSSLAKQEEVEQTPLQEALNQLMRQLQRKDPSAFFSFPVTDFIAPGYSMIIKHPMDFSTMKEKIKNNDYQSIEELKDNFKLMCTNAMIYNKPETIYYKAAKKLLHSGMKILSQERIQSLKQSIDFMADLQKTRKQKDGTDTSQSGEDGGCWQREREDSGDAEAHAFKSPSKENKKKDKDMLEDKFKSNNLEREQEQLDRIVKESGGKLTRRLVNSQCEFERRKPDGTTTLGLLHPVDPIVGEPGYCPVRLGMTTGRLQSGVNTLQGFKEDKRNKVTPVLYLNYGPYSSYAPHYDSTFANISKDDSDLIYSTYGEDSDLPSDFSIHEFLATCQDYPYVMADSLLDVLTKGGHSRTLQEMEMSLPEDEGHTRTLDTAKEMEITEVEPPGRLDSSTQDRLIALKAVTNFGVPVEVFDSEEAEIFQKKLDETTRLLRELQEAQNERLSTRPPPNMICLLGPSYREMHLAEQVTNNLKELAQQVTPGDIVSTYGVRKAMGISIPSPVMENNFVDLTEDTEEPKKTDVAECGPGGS

As to `COc1cc(-c2cn(C)c(=O)c3cnccc23)c(OC)cc1CN1CC(NC(=O)CCCCOCCOc2cc(-c3scnc3C)ccc2CNC(=O)[C@@H]2C[C@@H](O)CN2C(=O)[C@@H](NC(=O)C2(F)CC2)C(C)(C)C)C1`, the Activity in assay [1] came out at 94%; in assay [2], 97%; in assay [3], 250%.

Take `COc1cc(-c2cn(C)c(=O)c3cnccc23)c(OC)cc1CN1CCN(CCCCCOCCOc2cc(-c3scnc3C)ccc2CNC(=O)[C@@H]2C[C@@H](O)CN2C(=O)[C@@H](NC(=O)C2(F)CC2)C(C)(C)C)CC1`: the Activity in assay [1] worked out at 89%; in assay [2], 102%; in assay [3] it was 336%.

With `COc1cc(-c2cn(C)c(=O)c3cnccc23)cc(OC)c1CN1CCN(CCCCCOCCOc2cc(-c3scnc3C)ccc2CNC(=O)[C@@H]2C[C@@H](O)CN2C(=O)[C@@H](NC(=O)C2(F)CC2)C(C)(C)C)CC1`, the Activity in assay [1] stood at 69%; in assay [2], 83%; in assay [3] it was 98%.

For the compound `COc1cc(-c2cn(C)c(=O)c3cnccc23)cc(OC)c1CN1CC(NC(=O)COCCOc2cc(-c3scnc3C)ccc2CNC(=O)[C@@H]2C[C@@H](O)CN2C(=O)[C@@H](NC(=O)C2(F)CC2)C(C)(C)C)C1`, the Activity in assay [1] came to 109%; in assay [2], 125%; in assay [3] it was 29%.

On to `COc1cc(-c2cn(C)c(=O)c3cnccc23)c(OC)cc1CN1CC(NC(=O)CCCCOc2cc(-c3scnc3C)ccc2CNC(=O)[C@@H]2C[C@@H](O)CN2C(=O)[C@@H](NC(=O)C2(F)CC2)C(C)(C)C)C1`, for which the Activity is 110% in assay [1], 131% in assay [2] and 54% in assay [3].

`COc1cc(-c2cn(C)c(=O)c3cnccc23)cc(OC)c1CN1CC(NC(=O)CCCCOCCOc2cc(-c3scnc3C)ccc2CNC(=O)[C@@H]2C[C@@H](O)CN2C(=O)[C@@H](NC(=O)C2(F)CC2)C(C)(C)C)C1`: the Activity was 92% in assay [1], 106% in assay [2] and 31% in assay [3].

For the compound `COc1cc(-c2cn(C)c(=O)c3cnccc23)cc(OC)c1CN1CCN(CCOCCOCCOCCOc2cc(-c3scnc3C)ccc2CNC(=O)[C@@H]2C[C@@H](O)CN2C(=O)[C@@H](NC(=O)C2(F)CC2)C(C)(C)C)CC1`, the Activity in assay [1] came to 105%; in assay [2], 125%; in assay [3], 182%.

For the compound `COc1cc(-c2cn(C)c(=O)c3cnccc23)c(OC)cc1CN1CC(NC(=O)COCCOCCOCCOc2cc(-c3scnc3C)ccc2CNC(=O)[C@@H]2C[C@@H](O)CN2C(=O)[C@@H](NC(=O)C2(F)CC2)C(C)(C)C)C1`, the Activity was 95% in assay [1], 85% in assay [2] and 138% in assay [3].

In the case of `COc1cc(-c2cn(C)c(=O)c3cnccc23)cc(OC)c1CN1CC(NC(=O)COCCOCCOCCOc2cc(-c3scnc3C)ccc2CNC(=O)[C@@H]2C[C@@H](O)CN2C(=O)[C@@H](NC(=O)C2(F)CC2)C(C)(C)C)C1`, the Activity in assay [1] came to 89%; in assay [2], 98%; in assay [3] it was 103%.

`COc1cc(-c2cn(C)c(=O)c3cnccc23)cc(OC)c1CN1CC(NC(=O)CCCCOc2cc(-c3scnc3C)ccc2CNC(=O)[C@@H]2C[C@@H](O)CN2C(=O)[C@@H](NC(=O)C2(F)CC2)C(C)(C)C)C1`: the results for the Activity in assay [1], in assay [2] and in assay [3] were 68%, 70% and 25%, respectively.

As for `COc1cc(-c2cn(C)c(=O)c3cnccc23)c(OC)cc1CN1CCN(CCOCCOc2cc(-c3scnc3C)ccc2CNC(=O)[C@@H]2C[C@@H](O)CN2C(=O)[C@@H](NC(=O)C2(F)CC2)C(C)(C)C)CC1`, the results for the Activity in assay [1], in assay [2] and in assay [3] were 94%, 98% and 3%, respectively.

Regarding `COc1cc(-c2cn(C)c(=O)c3cnccc23)c(OC)cc1CN1CCN(CCOCCOCCOc2cc(-c3scnc3C)ccc2CNC(=O)[C@@H]2C[C@@H](O)CN2C(=O)[C@@H](NC(=O)C2(F)CC2)C(C)(C)C)CC1`, the Activity in assay [1] was determined as 125%; in assay [2], 149%; in assay [3] it was 126%.

Values taken from ChEMBL document CHEMBL5260840 (J Med Chem, 2019).
